# Experimental data published in ChEMBL document CHEMBL1154198, “Chemical genetics of Plasmodium falciparum” (Nature, 2010).
# Tests used:
# [1] = system: Toxoplasma gondii; assay: ST_JUDE: Growth inhibition of to Toxoplasma gondii, in human U-2OS cells, as measured by luciferase.; type: functional, organism-based; settings: RH, U2OS
# Outline: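 T. gondii parasites engineered to express luciferase; drug sensitivity read by luminescence.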
# [2] = system: Plasmodium falciparum; assay: ST_JUDE: Cytotoxicity against Plasmodium falciparum V1/S; type: functional, organism-based
# [3] = ST_JUDE: Cytotoxicity using luciferase to measure ATP as an indicator of the viability of human epithelial hepatocellular carcinoma cells (HepG2); type: toxicity, cell-based
# [4] = system: Plasmodium falciparum; assay: ST_JUDE: Plasmodium falciparum 3D7 EC50 (uM) as measured by SYBR green dye; type: functional, organism-based
# [5] = system: Plasmodium falciparum; assay: ST_JUDE: Cytotoxicity against Plasmodium falciparum 3D7; type: functional, organism-based
# Outline: (§1)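 Asexual P. falciparum grown in human erythrocytes, exposed to compounds for 72 h, and growth read as the DNA quantity in treated versus control cultures. Dose-response run at 12 concentrations from 10 μM to 5 nM.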
# [6] = system: Plasmodium falciparum; assay: ST_JUDE: Cytotoxicity against Plasmodium falciparum D10 transfected with yeast DHOD; type: functional, organism-based
# [7] = system: Trypanosoma brucei; assay: ST_JUDE: Cytotoxicity using luciferase to measure ATP as an indicator of the viability of Trypanosoma brucei; type: functional, organism-based
# [8] = system: Plasmodium falciparum; assay: ST_JUDE: Cytotoxicity against Plasmodium falciparum K1; type: functional, organism-based; outline: as §1
# [9] = ST_JUDE: Cytotoxicity using luciferase to measure ATP as an indicator of the viability of human Burkitt''s lymphoma lymphoblast cells (Raji); type: toxicity, cell-based
# [10] = ST_JUDE: Cytotoxicity using luciferase to measure ATP as an indicator of the viability of human epithelial embryonic kidney cells (HEK293); type: toxicity, cell-based
# [11] = ST_JUDE: Cytotoxicity using luciferase to measure ATP as an indicator of the viability of human foreskin fibroblast cells (BJ); type: toxicity, cell-based
# [12] = system: Plasmodium falciparum; assay: ST_JUDE: Cytotoxicity against Plasmodium falciparum W2; type: functional, organism-based
# [13] = system: Plasmodium falciparum; assay: ST_JUDE: Cytotoxicity against Plasmodium falciparum Dd2; type: functional, organism-based
# [14] = system: Plasmodium falciparum; assay: ST_JUDE: Cytotoxicity against Plasmodium falciparum SB-A6; type: functional, organism-based
# [15] = system: Leishmania major; assay: ST_JUDE: Cytotoxicity using Alamar Blue to measure viability of Leishmania major; type: functional, organism-based
# Outline: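 L. major promastigotes; drug susceptibility read with Alamar Blue.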
# [16] = system: Plasmodium falciparum; assay: ST_JUDE: Plasmodium falciparum K1 EC50 (uM) as measured by SYBR green dye; type: functional, organism-based
SMILES,EC50 [1] [nM],EC50 [2] [nM],EC50 [3] [nM],EC50 [4] [nM],EC50 [5] [nM],EC50 [6] [nM],EC50 [7] [nM],EC50 [8] [nM],EC50 [9] [nM],EC50 [10] [nM],EC50 [11] [nM],EC50 [12] [nM],EC50 [13] [nM],EC50 [14] [nM],EC50 [15] [nM],EC50 [16] [nM]
c1ccc(CCNc2ccnc3cc4ccccc4cc23)cc1,> 17000,833,1320,121,267,1000,2880,671,9530,7190,6620,674,150,171,> 13300,191
CCc1nc2nc(C)cc(Nc3ccc(I)cc3)n2n1,> 21600,1160,> 39500,285,347,> 10100,> 37800,641,> 39500,> 39500,> 39500,595,456,> 10100,> 16900,368
Fc1ccc(Nc2nc(NCc3ccco3)c3ccccc3n2)cc1,13600,1910,8250,673,581,1200,12200,1120,14900,20000,20100,354,489,357,2.9,> 15000
CC(CNC(=O)c1cn(C2CCCCC2)cc(C(=O)NC(C)(C)C)c1=O)c1ccccc1 (centres undefined),> 28900,> 13600,> 52800,93.7,321,150,> 50700,705,> 52800,> 52800,> 52800,> 13600,2180,109,> 22600,8050
CCCO/C(O)=C1\C(C)=NC2=C(C(=O)CC(c3ccc(OC)c(OC)c3)C2)C1c1ccc(F)cc1 (centres undefined),> 19900,155,> 36300,61.3,96.4,58,5920,121,> 36300,> 36300,> 36300,56.6,95.2,60.3,> 15600,24
Cc1c2[nH]c3ccccc3c2c2c([n+]1C)CC(C)(C)CC2,> 30400,3330,> 55500,896,3190,1350,13600,3520,> 55500,> 55500,> 55500,154,921,1040,480,1400
OC(CNC1CCCC1)Cn1c2ccccc2c2ccccc21 (centres undefined),> 22200,813,14800,1080,1690,2690,3410,620,> 40600,31500,20300,879,889,3170,> 17400,163
CC(C)(C)c1cc(/N=N/C(=O)c2ccncc2)cc(C(C)(C)C)c1O,2300,508,> 28400,545,602,478,1010,480,682,971,> 28400,1110,1010,462,> 12200,496
CC[n+]1c(/C=C/c2ccc(N(C)C)cc2)ccc2cc(OC)ccc21,> 12700,430,2990,1690,247,372,343,471,529,> 23200,> 23200,92.2,174,702,0.5,707
CCOC(=O)C1=C(C)N=c2s/c(=C\c3cc(Cl)ccc3O)c(=O)n2C1c1ccc(N(C)C)cc1 (centres undefined),> 9980,235,> 18200,> 15000,> 4680,> 4680,6200,446,> 18200,> 18200,> 18200,> 4680,1820,2690,> 7800,1000
CCCCCCCn1ccc(=N)cc1,> 28200,10300,> 51400,3100,2190,3840,> 49300,2310,10800,> 51400,> 51400,> 13200,2730,4160,> 22000,2520
Cc1cccc(N2CCN(Cc3cc(Br)ccc3O)CC2)c1C,> 15300,255,> 27900,425,372,576,> 26700,178,> 27900,> 27900,> 27900,> 7160,521,699,> 11900,153
COc1ccc(C2CC3=NC(C)=C(C(=O)OC(C)C)C(c4ccccc4Cl)C3=C(O)C2)cc1OC (centres undefined),14600,87.6,> 41200,35.8,87,45.5,6770,53.8,> 41200,> 41200,> 41200,40.6,58.2,35,> 17600,17.8
COCCO/C(O)=C1\C(C)=NC2=C(C(=O)CC(c3ccc(OC)c(OC)c3)C2)C1c1ccccc1F (centres undefined),> 21900,406,> 39900,717,498,553,> 38300,314,> 39900,> 39900,> 39900,1350,970,313,> 17100,551
CCCCCOc1ccc(N(C(C)=O)C2=C(N3CCOCC3)C(=O)c3ccccc3C2=O)cc1,> 19800,70,22600,327,75,36.2,1840,77.5,3260,> 36200,> 36200,> 9290,1470,59.6,> 15500,208
CCO/C(O)=C1\C(C)=NC2=C(C(=O)CC(c3ccc(OC)c(OC)c3)C2)C1c1cccc(C)c1 (centres undefined),> 22300,1180,> 40600,1020,1100,1360,> 39000,950,> 40600,> 40600,> 40600,816,2080,602,> 17400,633
Cc1ccc(NC(=O)c2c(I)cnn2C)cc1[N+](=O)[O-],> 25100,3730,> 45700,705,769,> 11700,> 43900,> 11700,> 45700,> 45700,> 45700,583,822,> 11700,> 19600,1050
CCc1ccc(S(=O)(=O)NC2=C/C(=N\c3ccccc3OC)C(=O)c3ccccc32)cc1,> 21800,327,10300,277,954,406,1980,377,2760,9010,6800,> 10200,677,531,> 17000,150
Oc1ccc(Cl)cc1CN1CCN(c2cccc(C(F)(F)F)c2)CC1,> 19400,855,> 35300,2370,1570,1650,> 33900,476,> 35300,> 35300,> 35300,> 9070,1550,2130,> 15100,886
